Measured values reported in ChEMBL document CHEMBL4765366, “Targeting fungal virulence factor by small molecules: Structure-based discovery of novel secreted aspartic protease 2 (SAP2) inhibitors” (Eur J Med Chem, 2020).
Activity calls are given as the source filed them. The rule behind the calls is not given here.

Columns and labels:
[1] = Inhibition of recombinant Candida albicans SAP2 using Dabcyl-Arg-Lys-Pro-Ala-Leu-Phe-Phe-Arg-Leu-Glu (EDANS)-Arg-OH as substrate incubated for 30 mins followed by substrate addition and measured after 30 mins by spectrophotometry
Candida albicans [2] = experiment: Inhibition of recombinant Candida albicans SAP2 at 100 uM using Dabcyl-Arg-Lys-Pro-Ala-Leu-Phe-Phe-Arg-Leu-Glu (EDANS)-Arg-OH as substrate incubated for 30 mins followed by substrate addition and measured after 30 mins by spectrophotometry relative to control; conditions: time 60.0 min
In short: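 FRET assay with purified expressed C. albicans SAP2 in 50 mM sodium citrate, 50 mM NaCl, pH 4.5. Compound (diluted in DMSO) was preincubated with enzyme 30 min before adding the Dabcyl/EDANS peptide substrate (18.75 μM solution in DMSO). Reaction ran 30 min at 30 °C, then fluorescence was read at ex 340, em 485 nm. Pepstatin A was the positive control.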

Candida albicans [3] = experiment: Antibiofilm activity against azole resistant Candida albicans 0304103 assessed as inhibition of biofilm formation incubated for 24 hrs by XTT-dye based assay; type: functional, organism-based; conditions: dose 4-64 µg/ml
In short: (§1)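 Cell suspensions (1.0 × 10^5 CFU/mL) were adhered for 90 min at 37°C, then rinsed three times with PBS. Compounds were added at a range of concentrations from 2 mg/mL DMSO stocks, with fluconazole as the positive control. Plates were cultured 24 h at 37°C, and biofilm was measured semi-quantitatively by XTT reduction.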

Candida tropicalis [4] = experiment: Antibiofilm activity against azole resistant Candida tropicalis 10186 assessed as inhibition of biofilm formation incubated for 24 hrs by XTT-dye based assay; type: functional, organism-based; conditions: dose 4-64 µg/ml; in short: as §1
Candida tropicalis [5] = experiment: Antibiofilm activity against azole resistant Candida tropicalis 10186 assessed as inhibition of biofilm formation at 64 ug/ml incubated for 24 hrs by XTT-dye based assay relative to control; type: functional; in short: as §1
Candida albicans [6] = experiment: Downregulation of SAP2 in azole resistant Candida albicans 0304103 at 64 ug/ml by qRT-PCR analysis; type: functional; conditions: dose 64.0 µg/ml
Candida albicans [7] = experiment: Antibiofilm activity against azole resistant Candida albicans 0304103 assessed as inhibition of biofilm formation at 64 ug/ml incubated for 24 hrs by XTT-dye based assay relative to control; type: functional; in short: as §1
Candida albicans [8] = experiment: Antifungal activity against azole resistant Candida albicans 0304103 infected in ICR mouse assessed as reduction in fungal burden in kidney at 10 mg/kg, ip administered for 4 days; type: functional, organism-based; conditions: time 4.0 day
In short: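 Female ICR mice (20–25 g) were immunosuppressed with cyclophosphamide, 100 mg/kg ip in saline. After 24 h they were infected iv with 0.2 mL of 1×10^5 CFU/mL cells. Starting 24 h after infection, mice (4 per group) received the drug ip once daily for four days; controls received saline or fluconazole 10 mg/kg. Kidneys were homogenized and plated on YPD at 30°C for log10 CFU.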

SMILES	IC50 [1] [µM]	inhibition (Candida albicans [2]) [%]	other results
O=C(O)COc1ccc(/C=C2\C(=O)N(c3ccc(F)cc3F)N=C2c2ccccc2)c(OCC(=O)O)c1	32.7	86	–
O=C1/C(=C\c2ccc(Br)cc2)C(c2ccccc2)=NN1c1ccccc1	–	10	–
O=C(O)COc1ccc(/C=C2\C(=O)N(c3ccc(F)cc3)N=C2c2ccccc2)c(OCC(=O)O)c1	17.9	93	–
Cc1ccc(CN2C(=O)C(=Cc3ccc(OCC(=O)O)cc3OCC(=O)O)C(=O)N2Cc2ccc(C)cc2)cc1	17.4	94	–
Cc1ccc(N2N=C(c3ccccc3)/C(=C/c3ccccc3OCC(=O)O)C2=O)cc1	72.3	63	–
COc1ccc(N2N=C(c3ccccc3)/C(=C/c3ccc(OCC(=O)O)cc3)C2=O)cc1	20.4	95	–
COc1ccc(CN2C(=O)/C(=C/c3ccc(OCC(=O)O)cc3OCC(=O)O)c3ccc(-c4ccc(C)cc4)cc32)cc1	–	29	–
O=C(O)COc1ccc(/C=C2\C(=O)N(c3ccc(F)cc3)N=C2c2ccccc2)cc1OCC(=O)O	33.7	83	–
O=C(O)COc1ccccc1/C=C1\C(=O)N(c2ccccc2)N=C1c1ccccc1	62.1	68	–
CCn1cc(/C=C(\NC(=O)c2ccccc2OC)C(=O)NCCO)c2ccccc21	46.1	–	–
O=C(O)COc1ccc(/C=C2\C(=O)N(c3ccccc3)N=C2c2ccccc2)cc1	18.2	94	–
Cc1ccc(-c2ccc3c(c2)N(Cc2ccc(F)cc2)C(=O)/C3=C/c2ccc(OCC(=O)O)cc2OCC(=O)O)cc1	–	58	–
COc1ccc(N2N=C(c3ccccc3)/C(=C/c3ccc(OCC(=O)O)c(OCC(=O)O)c3)C2=O)cc1	21.5	88	–
CN(C)c1ccc(/C=C2\C(=O)N(c3ccccc3)N=C2c2ccccc2)cc1	–	11	–
Cc1ccc(N2N=C(c3ccccc3)/C(=C/c3ccc(OCC(=O)O)cc3OCC(=O)O)C2=O)cc1	13.5	99	–
O=C(O)COc1ccc(/C=C2\C(=O)N(c3cccc(Cl)c3)N=C2c2ccccc2)cc1	26.4	90	–
COc1ccc(N2N=C(c3ccccc3)/C(=C/c3ccc(OCC(=O)O)cc3OCC(=O)O)C2=O)cc1	15.7	94	–
O=C(O)COc1ccc(/C=C2\C(=O)N(c3ccc(Cl)cc3)N=C2c2ccccc2)cc1OCC(=O)O	46.9	70	–
Cc1ccc(-c2ccc3c(c2)N(Cc2ccc(C(F)(F)F)cc2)C(=O)/C3=C/c2ccc(OCC(=O)O)cc2OCC(=O)O)cc1	–	100	inhibition (Candida albicans [3]): Dose-dependent effect; inhibition (Candida tropicalis [4]): Dose-dependent effect; inhibition at 64 µg/mL (Candida tropicalis [5]): > 50%; Activity (Candida albicans [6]): Active
Cc1ccc(-c2ccc3c(c2)N(Cc2ccc(C#N)cc2)C(=O)/C3=C/c2ccc(OCC(=O)O)cc2OCC(=O)O)cc1	–	100	inhibition (Candida albicans [3]): Dose-dependent effect; inhibition (Candida tropicalis [4]): Dose-dependent effect; inhibition at 64 µg/mL (Candida albicans [7]): > 50%; Activity (Candida albicans [6]): Active
O=C(O)COc1ccccc1/C=C1\C(=O)N(c2ccc(F)cc2)N=C1c1ccccc1	–	46	–
O=C(O)COc1ccc(/C=C2\C(=O)N(c3ccc(Cl)cc3)N=C2c2ccccc2)cc1	13	96	–

SMILES	IC50 [1] [µM]	inhibition (Candida albicans [2]) [%]	other results
COc1ccc(N2N=C(c3ccccc3)/C(=C/c3ccccc3OCC(=O)O)C2=O)cc1	70.7	64	–
COc1cc([C@H]2C(C(=O)c3ccc([N+](=O)[O-])cc3)=C(O)C(=O)N2CCCCCC(=O)O)ccc1O	64	–	–
O=C(O)COc1ccc(/C=C2\C(=O)N(c3cccc(Cl)c3)N=C2c2ccccc2)cc1OCC(=O)O	22.7	82	–
O=C(O)COc1ccccc1/C=C1\C(=O)N(c2cccc(Cl)c2)N=C1c1ccccc1	55.5	70	–
O=C(O)COc1ccc(/C=C2\C(=O)N(c3ccccc3)N=C2c2ccccc2)c(OCC(=O)O)c1	10.1	99	–
CC(C)CC(=O)N[C@H](C(=O)N[C@H](C(=O)N[C@@H](CC(C)C)[C@@H](O)CC(=O)N[C@@H](C)C(=O)N[C@@H](CC(C)C)[C@@H](O)CC(=O)O)C(C)C)C(C)C [PEPSTATIN]	0.022	100	–
O=C(O)COc1ccc(/C=C2\C(=O)N(c3ccc(F)cc3)N=C2c2ccccc2)cc1	39.6	71	–
CCOc1ccc(/C=C2\C(=O)N(c3ccccc3)N=C2c2ccccc2)cc1	–	5	–
Cc1ccc(-c2ccc3c(c2)N(Cc2ccc(Cl)cc2)C(=O)/C3=C/c2ccc(OCC(=O)O)cc2OCC(=O)O)cc1	–	100	inhibition (Candida albicans [3]): Dose-dependent effect; inhibition (Candida tropicalis [4]): Dose-dependent effect; inhibition at 64 µg/mL (Candida albicans [7]): > 50%; inhibition at 64 µg/mL (Candida tropicalis [5]): > 50%; Activity (Candida albicans [6]): Active
OC(Cn1cncn1)(Cn1cncn1)c1ccc(F)cc1F	–	–	Activity (Candida albicans [8]): Active
Cc1ccc(N2N=C(c3ccccc3)/C(=C/c3ccc(OCC(=O)O)cc3)C2=O)cc1	21.6	93	–
O=C1/C(=C\c2ccc(O)cc2)C(c2ccccc2)=NN1c1ccccc1	–	12	–
O=C(O)COc1ccccc1/C=C1\C(=O)N(c2ccc(Cl)cc2)N=C1c1ccccc1	75.2	60	–
Cc1ccc(CN2C(=O)/C(=C\c3ccc(OCC(=O)O)cc3OCC(=O)O)N(Cc3ccc(C)cc3)C2=O)cc1	23.8	91	–
CC(=O)c1ccc(CN2C(=O)/C(=C/c3ccc(OCC(=O)O)cc3OCC(=O)O)c3ccc(-c4ccc(C)cc4)cc32)cc1	–	90	Activity (Candida albicans [6]): Active
Cc1ccc(N2N=C(c3ccccc3)/C(=C/c3ccc(OCC(=O)O)c(OCC(=O)O)c3)C2=O)cc1	22.3	85	–
O=C(O)COc1ccc(/C=C2\C(=O)N(c3cccc(Cl)c3)N=C2c2ccccc2)c(OCC(=O)O)c1	11.5	99	–
O=C(O)COc1ccc(/C=C2\C(=O)N(c3ccc(Cl)cc3)N=C2c2ccccc2)c(OCC(=O)O)c1	10.8	99	–
CCc1ccc(/C=C2\C(=O)N(c3ccccc3)N=C2c2ccccc2)cc1	–	7	–
O=C(O)COc1ccc(/C=C2\C(=O)N(c3ccccc3)N=C2c2ccccc2)cc1OCC(=O)O	18.5	86	–
Cc1ccc(-c2ccc3c(c2)N(Cc2ccc(S(C)(=O)=O)cc2)C(=O)/C3=C/c2ccc(OCC(=O)O)cc2OCC(=O)O)cc1	–	100	inhibition (Candida albicans [3]): Dose-dependent effect; inhibition (Candida tropicalis [4]): Dose-dependent effect
